The record followed here is PubChem BioAssay AID623962 (The Scripps Research Institute Molecular Screening Center, 2012).

Each structure is given as a SMILES string. Activity calls are given as the source filed them.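 How the source made its calls: active means mean inhibition at 10 µM of 50% or more; inactive means mean inhibition at 10 µM below 50%.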

The assay relates to Huh-7.5 HCV Rluc replicon, luciferase luminescence, 72 h. Kind of assay: inhibition of HCV replicon replication, late-stage follow-up, orthogonal assay for HCV NS3 helicase inhibitor project, cell-based, luminescence, Renilla luciferase replicon (AID 623962). The note with it: at 10 µM; active compounds read high. The method in brief: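 Dosing: one concentration, 10 µM in 0.5% DMSO / Assay system: Huh-7.5 HCV Renilla luciferase replicon cells / Benchmarks: DMSO-treated cells as uninhibited reference / Signal: Renilla luciferase luminescence of lysed cells / Schedule: cell attachment 4-5 h, then compound exposure 72 h, 37 °C, 5% CO2 / Read-out basis: % replication inhibition versus DMSO-treated cells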
For orientation: In antiviral work, replicon cells carry a viral genome segment that copies itself.
By inhibition is commonly meant the change of the read-out against control, counted positive when it falls. In the case of `Cc1ccc2nc(-c3ccc4nc(-c5ccc(NC(=O)c6ccccc6)cc5)sc4c3)sc2c1S(=O)(=O)O`, the inhibition was 45% (inactive).

`Cc1ccc2nc(-c3ccc(NC(=O)c4ccc(N)cc4)cc3)sc2c1S(=O)(=O)O`: the inhibition is 21% (inactive).

Consider `Cc1ccc(C(=O)Nc2ccc(-c3nc4ccc(-c5nc6ccc(C)c(S(=O)(=O)O)c6s5)cc4s3)cc2)cc1`, for which the inhibition was 52%.

For `Cc1ccc2nc(-c3ccc(NC(=O)c4ccc(NC(=O)c5ccc(N)cc5)cc4)cc3)sc2c1S(=O)(=O)O`, the inhibition is -42% (inactive).

Regarding `COC(=O)c1ccc(C(=O)Nc2ccc(-c3nc4ccc(-c5nc6ccc(C)c(S(=O)(=O)O)c6s5)cc4s3)cc2)cc1`, the inhibition is 40% (inactive).

With `Cc1ccc2nc(-c3ccc4nc(-c5ccc(NC(=O)c6cc(F)ccc6C(F)(F)F)cc5)sc4c3)sc2c1S(=O)(=O)O`, the inhibition was 61%.

Turning to `Cc1ccc2nc(-c3ccc(NC(=O)c4ccc(NC(=O)Nc5ccccc5)cc4)cc3)sc2c1S(=O)(=O)O`, the inhibition was -64% (inactive).

For `Cc1ccc2nc(-c3ccc(NC(=O)c4ccc(NC(=O)OCC5c6ccccc6-c6ccccc65)cc4)cc3)sc2c1S(=O)(=O)O`, the inhibition is 31% (inactive).
